Source: ChEMBL document CHEMBL1134490, “Estradiol-16alpha-carboxylic acid esters as locally active estrogens” (2001)

How the values were obtained:
Ishikawa = experiment: Relative stimulation of alkaline phosphatase (AlkP) activity in Ishikawa cells; format: functional, Homo sapiens
In short: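 Ishikawa cells in phenol red-free medium with charcoal-stripped bovine serum, exposed for 3 days to steroid over at least 6 orders of magnitude of concentration. Cells were freeze-thawed, then given 5 mM p-nitrophenyl phosphate at pH 9.8, read kinetically at 405 nm. RSA = (1/EC50 analogue)/(1/EC50 E2) × 100. At least three experiments in duplicate.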

[1] = tested on: esterase (Rattus norvegicus); experiment: Relative hydrolytic activity against esterase in rat hepatic microsomes; details: Liver

With `C[C@]12CC[C@@H]3c4ccc(O)cc4CC[C@H]3[C@@H]1C[C@@H](CC(=O)O)[C@@H]2O` the RSA (Ishikawa) was 0.
In the case of `CC(C)OC(=O)[C@@H]1C[C@H]2[C@@H]3CCc4cc(O)ccc4[C@H]3CC[C@]2(C)[C@H]1O`, the RSA (Ishikawa) is reported as 0.1.
`COC(=O)C[C@@H]1C[C@H]2[C@@H]3CCc4cc(O)ccc4[C@H]3CC[C@]2(C)[C@H]1O` was tested, and the RHA [1] was 340 and the RSA (Ishikawa) was 0.5.
Molecule `C[C@]12CC[C@@H]3c4ccc(O)cc4CC[C@H]3[C@@H]1C[C@@H](CCC(=O)O)[C@@H]2O` has an RSA (Ishikawa) of 0.
`CCOC(=O)C[C@@H]1C[C@H]2[C@@H]3CCc4cc(O)ccc4[C@H]3CC[C@]2(C)[C@H]1O` gave an RHA [1] of 700 and an RSA (Ishikawa) of 0.3.
With `C[C@]12CC[C@@H]3c4ccc(O)cc4CC[C@H]3[C@@H]1CCC2=O` [ESTRONE] the RSA (Ishikawa) was 7.
For `COC(=O)CC[C@@H]1C[C@H]2[C@@H]3CCc4cc(O)ccc4[C@H]3CC[C@]2(C)[C@H]1O`, the RHA [1] was 910 and the RSA (Ishikawa) was 0.
